Source: ChEMBL document CHEMBL3994609, “Model-Based Discovery of Synthetic Agonists for the Zn2+-Sensing G-Protein-Coupled Receptor 39 (GPR39) Reveals Novel Biological Functions” (J Med Chem, 2017)
Active and inactive are the calls of the source. No cut-off for these calls is given here.

Columns and labels:
[1] = Increase in CGRP-induced somatostatin release in primary gastric mucosal cells isolated from GPR39 deficient C57BL/6 mouse at 1 uM in presence of 10 uM of Zn2+ measured after 4 hrs by radioimmunoassay relative to control; format: functional, Primary gastric mucosal cell; settings: in the assay text read “C57BL/6 mouse” for “GPR39 deficient C57BL/6 mouse”
[2] = molecular target: Growth hormone secretagogue receptor type 1 (Homo sapiens) (UniProt Q92847); assay: Agonist activity at human ghrelin receptor ([…]) assessed as myo-[2-3H]inositol phosphate accumulation in presence of 10 uM Zn2+ measured after 75 mins by scintillation proximity assay; format: functional
Sequence of Growth hormone secretagogue receptor type 1 (Homo sapiens) (Q92847 whole entry): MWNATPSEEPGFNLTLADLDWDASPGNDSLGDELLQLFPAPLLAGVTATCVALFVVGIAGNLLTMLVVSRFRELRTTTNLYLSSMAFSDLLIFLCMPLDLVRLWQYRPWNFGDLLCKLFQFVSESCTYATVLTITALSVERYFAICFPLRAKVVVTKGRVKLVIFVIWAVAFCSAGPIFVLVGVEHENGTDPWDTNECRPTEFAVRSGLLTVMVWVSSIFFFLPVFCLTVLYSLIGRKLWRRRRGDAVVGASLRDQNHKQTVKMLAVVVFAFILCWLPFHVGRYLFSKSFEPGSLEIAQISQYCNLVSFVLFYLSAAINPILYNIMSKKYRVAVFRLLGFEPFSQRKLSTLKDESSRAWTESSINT

[3] = molecular target: T1, G-protein coupled receptor 39 (Homo sapiens, UniProt O43194); assay: (§1) Agonist activity at human GPR39 expressed in HEK293 cells co-expressing Galphaq assessed as myo-[2-3H]inositol phosphate accumulation measured after 75 mins by scintillation proximity assay; format: functional, cell-based
T1 sequence (O43194 whole entry): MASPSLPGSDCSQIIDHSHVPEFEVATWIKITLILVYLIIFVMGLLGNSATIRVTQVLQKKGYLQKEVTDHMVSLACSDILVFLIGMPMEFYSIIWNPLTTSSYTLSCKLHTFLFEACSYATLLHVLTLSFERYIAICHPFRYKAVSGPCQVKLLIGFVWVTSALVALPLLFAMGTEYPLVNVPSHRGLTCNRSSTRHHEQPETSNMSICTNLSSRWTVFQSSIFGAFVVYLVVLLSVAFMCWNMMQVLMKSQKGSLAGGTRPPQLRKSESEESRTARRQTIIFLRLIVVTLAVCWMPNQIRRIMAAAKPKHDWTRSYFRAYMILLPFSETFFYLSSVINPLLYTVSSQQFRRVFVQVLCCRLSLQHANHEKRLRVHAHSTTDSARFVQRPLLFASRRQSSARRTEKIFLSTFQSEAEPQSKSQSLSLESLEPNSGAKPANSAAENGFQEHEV

[4] = molecular target: T2, G-protein coupled receptor 39 (Homo sapiens) (UniProt O43194); assay: Agonist activity at GPR39 (unknown origin) expressed in COS7 cells co-expressing Galphas assessed as increase in intracellular cAMP level measured after 30 mins by chemiluminescence assay; format: functional, cell-based
T2 sequence (whole entry): T1 sequence (O43194 whole entry)

[5] = molecular target: Neuromedin-U receptor 2 (Homo sapiens) (UniProt Q9GZQ4); assay: Agonist activity at human NMU2 receptor assessed as myo-[2-3H]inositol phosphate accumulation measured after 75 mins by scintillation proximity assay; format: functional
Sequence of Neuromedin-U receptor 2 (Homo sapiens) (Q9GZQ4 whole entry): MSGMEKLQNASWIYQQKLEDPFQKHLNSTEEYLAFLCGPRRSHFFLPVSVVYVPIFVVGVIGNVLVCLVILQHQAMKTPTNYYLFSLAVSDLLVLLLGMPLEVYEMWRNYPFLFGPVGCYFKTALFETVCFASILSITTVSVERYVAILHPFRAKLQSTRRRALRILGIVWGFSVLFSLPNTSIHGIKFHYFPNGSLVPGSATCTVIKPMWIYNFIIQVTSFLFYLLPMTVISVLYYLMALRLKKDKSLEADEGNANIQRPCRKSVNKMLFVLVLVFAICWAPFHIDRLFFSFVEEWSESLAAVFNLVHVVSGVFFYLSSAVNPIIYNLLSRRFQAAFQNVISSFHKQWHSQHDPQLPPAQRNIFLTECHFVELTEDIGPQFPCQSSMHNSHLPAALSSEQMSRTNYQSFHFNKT

[6] = molecular target: T3, C-C chemokine receptor type 1 (Homo sapiens) (UniProt P32246); assay: Agonist activity at full length human CCR1 assessed as myo-[2-3H]inositol phosphate accumulation in presence of 10 uM Zn2+ measured after 75 mins by scintillation proximity assay; format: functional
T3 sequence (whole entry): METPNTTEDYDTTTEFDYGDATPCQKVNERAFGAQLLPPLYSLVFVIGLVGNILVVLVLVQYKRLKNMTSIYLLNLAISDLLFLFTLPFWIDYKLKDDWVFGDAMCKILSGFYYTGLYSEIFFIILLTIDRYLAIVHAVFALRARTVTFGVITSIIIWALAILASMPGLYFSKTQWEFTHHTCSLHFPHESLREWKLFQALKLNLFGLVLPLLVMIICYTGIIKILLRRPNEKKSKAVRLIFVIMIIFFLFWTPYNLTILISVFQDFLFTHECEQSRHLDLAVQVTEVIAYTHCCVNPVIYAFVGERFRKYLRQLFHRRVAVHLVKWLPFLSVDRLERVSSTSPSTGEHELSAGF

[7] = molecular target: T1, G-protein coupled receptor 39; assay: (§2) Agonist activity at human GPR39 expressed in HEK293 cells co-expressing Galphaq assessed as myo-[2-3H]inositol phosphate accumulation in presence of 10 uM Zn2+ measured after 75 mins by scintillation proximity assay; format: functional, cell-based
[8] = molecular target: Neuromedin-U receptor 2 (Homo sapiens) (UniProt Q9GZQ4); assay: Agonist activity at human NMU2 receptor assessed as myo-[2-3H]inositol phosphate accumulation in presence of 10 uM Zn2+ measured after 75 mins by scintillation proximity assay; format: functional
[9] = molecular target: T4, G-protein coupled receptor 39 (Mus musculus) (UniProt Q5U431); assay: Agonist activity at GPR39 in primary gastric mucosal cells isolated from C57BL/6 mouse assessed as inhibition of isoproterenol-induced ghrelin secretion at 1 uM in presence of 10 uM of Zn2+ and somatostatin receptor antagonist BIM-23627 measured after 4 hrs by ELISA
T4 sequence (whole entry): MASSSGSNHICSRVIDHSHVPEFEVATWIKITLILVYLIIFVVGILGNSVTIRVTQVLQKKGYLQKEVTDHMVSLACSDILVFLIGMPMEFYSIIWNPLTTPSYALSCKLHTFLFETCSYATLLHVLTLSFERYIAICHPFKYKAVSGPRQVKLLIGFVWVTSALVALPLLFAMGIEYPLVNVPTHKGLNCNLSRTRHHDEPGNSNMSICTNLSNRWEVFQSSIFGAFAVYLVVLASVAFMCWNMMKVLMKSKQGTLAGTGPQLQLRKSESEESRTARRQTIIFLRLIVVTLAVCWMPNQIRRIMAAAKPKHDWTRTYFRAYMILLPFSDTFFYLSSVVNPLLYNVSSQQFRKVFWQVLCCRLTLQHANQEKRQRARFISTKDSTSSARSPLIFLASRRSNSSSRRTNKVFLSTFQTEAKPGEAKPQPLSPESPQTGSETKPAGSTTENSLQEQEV
Outline: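 Primary gastric mucosal cell cultures from mice, incubated the day after preparation with ligands at 1 μM with 10 μM Zn2+ (with or without a somatostatin receptor antagonist) in triplicate for 4 h. Acyl-ghrelin in supernatant measured by ELISA, expressed as percent of medium-alone cells; n=5–7; unpaired t-test with Welch's correction versus vehicle.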

[10] = molecular target: T5, G-protein coupled receptor 39 (Mus musculus, UniProt Q5U431); assay: Agonist activity at mouse GPR39 expressed in HEK293 cells co-expressing Galphaq assessed as myo-[2-3H]inositol phosphate accumulation in presence of 10 uM Zn2+ measured after 75 mins by scintillation proximity assay; format: functional, cell-based
T5 sequence (Q5U431 whole entry): T4 sequence (whole entry)

[11] = molecular target: C-C chemokine receptor type 5 (Macaca mulatta) (UniProt P61813); assay: Agonist activity at full length monkey CCR5 assessed as myo-[2-3H]inositol phosphate accumulation in presence of 10 uM Zn2+ measured after 75 mins by scintillation proximity assay; format: functional
[12] = molecular target: Motilin receptor (Homo sapiens) (UniProt O43193); assay: Agonist activity at human motilin receptor (412 residues) assessed as myo-[2-3H]inositol phosphate accumulation measured after 75 mins by scintillation proximity assay; format: functional
Sequence of Motilin receptor (Homo sapiens) (O43193 whole entry): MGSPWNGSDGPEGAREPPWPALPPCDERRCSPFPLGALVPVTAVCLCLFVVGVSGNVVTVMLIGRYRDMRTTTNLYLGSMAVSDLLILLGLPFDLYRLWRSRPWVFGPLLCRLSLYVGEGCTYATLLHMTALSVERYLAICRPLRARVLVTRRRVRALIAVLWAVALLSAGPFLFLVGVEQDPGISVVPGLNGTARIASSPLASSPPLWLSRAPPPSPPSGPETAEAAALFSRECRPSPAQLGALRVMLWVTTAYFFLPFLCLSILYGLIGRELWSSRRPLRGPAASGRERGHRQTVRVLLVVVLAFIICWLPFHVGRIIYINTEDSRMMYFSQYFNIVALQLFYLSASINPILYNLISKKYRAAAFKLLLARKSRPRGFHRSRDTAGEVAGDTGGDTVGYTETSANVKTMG

[13] = molecular target: Motilin receptor (Homo sapiens) (UniProt O43193); assay: Agonist activity at human motilin receptor (412 residues) assessed as myo-[2-3H]inositol phosphate accumulation in presence of 10 uM Zn2+ measured after 75 mins by scintillation proximity assay; format: functional
[14] = molecular target: T4, G-protein coupled receptor 39 (Mus musculus); assay: Agonist activity at GPR39 in primary gastric mucosal cells isolated from C57BL/6 mouse assessed as myo-[2-3H]inositol phosphate accumulation in presence of 10 uM Zn2+ measured after 75 mins by scintillation proximity assay; format: functional
Outline: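 Primary murine gastric mucosal cell cultures stimulated with ligand plus 10 μM Zn2+; inositol phosphate turnover read out as for the transfected-cell IP accumulation assay.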

[15] = molecular target: T2, G-protein coupled receptor 39 (Homo sapiens); assay: (§3) Agonist activity at GPR39 (unknown origin) expressed in COS7 cells co-expressing Galphas assessed as increase in intracellular cAMP level in presence of 3 uM Zn2+ measured after 30 mins by chemiluminescence assay; format: functional, cell-based
[16] = molecular target: T1, G-protein coupled receptor 39; assay: as §3; format: functional, cell-based
[17] = tested on: Primary gastric mucosal cell; assay: Induction of CGRP-induced somatostatin release in primary gastric mucosal cells isolated from GPR39 deficient C57BL/6 mouse at 1 uM in presence of 10 uM of Zn2+ measured after 4 hrs by radioimmunoassay; format: functional, cell-based
Outline: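 Primary gastric mucosal cells from GPR39-KO mice, day after preparation, exposed to ligands (1 μM, 10 μM Zn2+) in triplicate for 4 h; supernatant somatostatin measured by in-house RIA and expressed as percent of medium-alone secretion; 10 nM CGRP used as a comparator stimulus; n=2.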

[18] = molecular target: C-C chemokine receptor type 5 (Macaca mulatta) (UniProt P61813); assay: Agonist activity at full length rhesus monkey CCR5 assessed as myo-[2-3H]inositol phosphate accumulation measured after 75 mins by scintillation proximity assay; format: functional
[19] = molecular target: T3, C-C chemokine receptor type 1 (Homo sapiens); assay: Agonist activity at full length human CCR1 assessed as myo-[2-3H]inositol phosphate accumulation measured after 75 mins by scintillation proximity assay; format: functional
[20] = molecular target: Growth hormone secretagogue receptor type 1 (Homo sapiens) (UniProt Q92847); assay: Agonist activity at human ghrelin receptor ([…]) assessed as myo-[2-3H]inositol phosphate accumulation measured after 75 mins by scintillation proximity assay; format: functional
[21] = molecular target: T4, G-protein coupled receptor 39 (Mus musculus); assay: Agonist activity at GPR39 in primary gastric mucosal cells isolated from C57BL/6 mouse assessed as inhibition of basal ghrelin secretion at 1 uM in presence of 10 uM of Zn2+ measured after 4 hrs by ELISA relative to basal level
[22] = molecular target: T2, G-protein coupled receptor 39 (Homo sapiens); assay: as §2; format: functional, cell-based
[23] = molecular target: T2, G-protein coupled receptor 39 (Homo sapiens); assay: Agonist activity at human GPR39 expressed in HEK293 cells co-expressing Galphaq assessed as myo-[2-3H]inositol phosphate accumulation in presence of 10 uM Zn2+ measured after 75 mins by scintillation proximity assay relative to zinc; format: functional, cell-based
[24] = molecular target: T2, G-protein coupled receptor 39 (Homo sapiens); assay: as §1; format: functional, cell-based
[25] = molecular target: T2, G-protein coupled receptor 39 (Homo sapiens); assay: Agonist activity at human GPR39 expressed in HEK293 cells co-expressing Galphaq assessed as myo-[2-3H]inositol phosphate accumulation in presence of 100 nM Zn2+ measured after 75 mins by scintillation proximity assay; format: functional, cell-based
[26] = molecular target: T2, G-protein coupled receptor 39 (Homo sapiens); assay: Agonist activity at human GPR39 expressed in HEK293 cells co-expressing Galphaq assessed as myo-[2-3H]inositol phosphate accumulation in presence of 1 uM Zn2+ measured after 75 mins by scintillation proximity assay; format: functional, cell-based

**Q.** For `Cc1nn(-c2ncnc3nc[nH]c23)c2c1C(OCc1cc(F)cc3c1OCOC3)CC(=O)N2` (centres undefined), which Activity [1] is on record?
**A.** 82%

**Q.** And the Activity [2]?
**A.** inactive

**Q.** And the EC50 [3]?
**A.** 30 nM

**Q.** What about the Activity [4] of the same molecule?
**A.** inactive

**Q.** What about the Activity [5] of the same molecule?
**A.** inactive

**Q.** What about the Activity [6] of the same molecule?
**A.** inactive

**Q.** What about the EC50 [7] of the same molecule?
**A.** 1.5 nM

**Q.** What about the Activity [8] of the same molecule?
**A.** inactive

**Q.** What about the inhibition [9] of the same molecule?
**A.** inactive

**Q.** What about the EC50 [10] of the same molecule?
**A.** 2.6 nM

**Q.** And the Activity [11]?
**A.** inactive

**Q.** And the Activity [12]?
**A.** inactive

**Q.** What about the Activity [13] of the same molecule?
**A.** inactive

**Q.** And the Activity [14]?
**A.** Dose-dependent effect

**Q.** What about the Activity [15] of the same molecule?
**A.** Dose-dependent effect

**Q.** What about the EC50 [16] of the same molecule?
**A.** 12 nM

**Q.** What about the Activity [17] of the same molecule?
**A.** inactive

**Q.** And the Activity [18]?
**A.** inactive

**Q.** And the Activity [19]?
**A.** inactive

**Q.** What about the Activity [20] of the same molecule?
**A.** inactive

**Q.** What about the inhibition [21] of the same molecule?
**A.** 61%

**Q.** For `Cc1cc(C)nc(-n2nc(C)c3c2NC(=O)CC3c2ccc(COc3cccc(Cl)c3)cc2)n1` (centres undefined), which EC50 [3] is on record?
**A.** 3000 nM

**Q.** And the Activity [22]?
**A.** Active

**Q.** What about the fold change (FC) [23] of the same molecule?
**A.** 2

**Q.** For `O=C1/C(=C/NCCCO)C(c2ccccc2)=NN1c1nc2ccccc2s1`, which Activity [24] is on record?
**A.** inactive

**Q.** What about the Activity [25] of the same molecule?
**A.** inactive

**Q.** What about the EC50 [7] of the same molecule?
**A.** 200 nM

**Q.** And the Activity [26]?
**A.** Dose-dependent effect

**Q.** What about the fold change (FC) [23] of the same molecule?
**A.** 2
